Measured values taken from ChEMBL document CHEMBL2331522, “Dibenzocyclooctadiene lignans and norlignans from fruits of Schisandra wilsoniana” (J Nat Prod, 2013).
Values after ≈ are worked out from the molar mass of the structure shown.

Assays:
[1] = Therapeutic index, ratio of CC50 for human C8166 cells to EC50 for HIV1; type: cell-based; details: read-out: Ratio CC50/EC50
[2] = tested on: Human immunodeficiency virus 1; experiment: Antiviral activity against HIV1 assessed as reduction in virus-induced cytopathogenicity; type: functional, organism-based
Procedure, shortened: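 Test compounds were added to C8166 cells infected with HIV-1 and scored for protection from virus-induced cytopathic effect. The concentration giving 50% protection is reported as EC50.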

[3] = Cytotoxicity against human C8166 cells by MTT assay; type: cell-based

SMILES | selectivity ratio [1] | EC50 [2] | CC50 [3]
COc1cc2c(c(OC)c1O)-c1c(cc(OC)c(OC)c1OC)C[C@H](C)[C@H](C)[C@H]2O [MARLIGNAN M] | 9.39 | 3.42 mg/L (≈ 8.17 µM) | 32.1 mg/L (≈ 76.7 µM)
COc1cc2c(c(O)c1OC)-c1c(cc(OC)c(OC)c1O)[C@H](O)[C@@H](C)[C@@H](C)C2 [MARLIGNAN N] | 7.67 | 6.18 mg/L (≈ 15.3 µM) | 47.4 mg/L (≈ 117 µM)
COc1c(O)cc2c(c1OC)-c1c(cc3c(c1OC)OCO3)C[C@H](C)[C@H](C)[C@H]2O [MARLIGNAN O] | 12.1 | 5.84 mg/L (≈ 14.5 µM) | 70.6 mg/L (≈ 175 µM)
COc1c2c(cc3c1-c1c(cc4c(c1O)OCO4)C[C@H](C)[C@H](C)[C@H]3OC)OCO2 [MARLIGNAN P] | 23.5 | 3.18 mg/L (≈ 7.94 µM) | 74.6 mg/L (≈ 186 µM)
COc1c2c(cc3c1-c1c(cc4c(c1O)OCO4)[C@H](OC)[C@@H](C)[C@@H](C)C3)OCO2 [MARLIGNAN Q] | 5.33 | 4.22 mg/L (≈ 10.5 µM) | 22.5 mg/L (≈ 56.2 µM)
COc1cc2c(c(O)c1OC)-c1c(cc3c(c1OC)OCO3)[C@H](OC)[C@@H](C)[C@@H](C)C2 [MARLIGNAN R] | 9.48 | 3.87 mg/L (≈ 9.29 µM) | 36.7 mg/L (≈ 88.1 µM)
COc1cc2c(c(OC)c1OC)-c1c(cc3c(c1O)OCO3)[C@H](OC)[C@@H](C)[C@@H](C)C2 [MARLIGNAN S] | 10.3 | 4.14 mg/L (≈ 9.94 µM) | 42.8 mg/L (≈ 103 µM)
COc1ccc(C(c2ccc(OC)c(O)c2)[C@H](C(=O)O)C(CO)CO)cc1O [MARLPHENOL E] | 21.2 | 3.47 mg/L (≈ 8.84 µM) | 73.5 mg/L (≈ 187 µM)
COc1ccc([C@@H](c2ccc3c(c2)OCO3)[C@H](C(=O)O)C(CO)CO)cc1O [MARLPHENOL F] | 27.6 | 2.97 mg/L (≈ 7.61 µM) | 82.1 mg/L (≈ 210 µM)
COc1cc(C(O)C(C(=O)O)C(CO)CO)ccc1O (stereo unspecified) [MARPHENOL C] | 26.9 | 3.14 mg/L (≈ 11 µM) | 84.5 mg/L (≈ 295 µM)
COc1cc(C(O)C(C(=O)O)C(CO)CO)cc(O)c1OC (stereo unspecified) [MARPHENOL D] | 29.1 | 3.22 mg/L (≈ 10.2 µM) | 93.8 mg/L (≈ 297 µM)
Cc1cn([C@H]2C[C@H](N=[N+]=[N-])[C@@H](CO)O2)c(=O)[nH]c1=O [ZIDOVUDINE] | > 46500 | 0.0043 mg/L (≈ 0.0161 µM) | > 200 mg/L
